# bIAP inhibitor = bovine intestinal alkaline phosphatase inhibitors, primary screen, selectivity assay for TNAP inhibitor project, biochemical, bovine IAP, CDP-star luminescence; 190,000 tested, under 10 active; alkaline phosphatase, intestinal [Bos taurus]; purified bovine IAP, 30 min; inhibition, % at 20 µM;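 active = over 50% inhibition of intestinal alkaline phosphatase at 20 µM in the single-dose screen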
#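 test system = bovine IAP enzyme | medium = DEA buffer 100 mM, pH 9.8, with MgCl2 1.0 mM, ZnCl2 0.02 mM | detection = luminescence | dosing = single compound dose of 20 µM, 2% DMSO final | incubation = 30 min reaction at room temperature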
# bIAP act = bovine intestinal alkaline phosphatase activators, primary screen, biochemical, bovine IAP, CDP-star luminescence; activation factor at 20 µM; AID 1016, 2008; purified bovine IAP, 30 min; hits give high values; fold of DMSO-control signal, blank-subtracted; 0.17% of 200,000 active;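 active = activation factor of 2 or more at 20 µM, a signal rise over negative controls twice the positive control's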
# mIAP act = activators of mouse IAP, primary screen, biochemical, luminescence, uHTS | muIAP, CDP-Star luminescence, 30 min; hits give high values; 1 = vehicle-only enzyme signal, 0 = enzyme-free wells | activation factor at 10 µM | 0.24% of 330,000 active;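 active = activation factor of at least 2 at 20 µM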
#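 also added = chemiluminescent substrate CDP-Star | test system = mouse IAP enzyme | signal = chemiluminescence readout | compound = DMSO-dissolved test compounds | incubation = 30 min at room temperature | benchmarks = DMSO wells, no-enzyme wells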
# hIAP activ = human IAP activators, primary screen, biochemical, luminescence, uHTS; Intestinal-type alkaline phosphatase (Homo sapiens), P09923; activation factor at 10 µM; purified human IAP, CDP-Star luminescence, 30 min; hits give high values; 1 = vehicle-only enzyme, 0 = enzyme-free background; 0.16% of 330,000 active;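 active = activation factor of the enzyme at least 2-fold when tested at 20 µM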
# Target sequence (P09923 whole entry, looked up): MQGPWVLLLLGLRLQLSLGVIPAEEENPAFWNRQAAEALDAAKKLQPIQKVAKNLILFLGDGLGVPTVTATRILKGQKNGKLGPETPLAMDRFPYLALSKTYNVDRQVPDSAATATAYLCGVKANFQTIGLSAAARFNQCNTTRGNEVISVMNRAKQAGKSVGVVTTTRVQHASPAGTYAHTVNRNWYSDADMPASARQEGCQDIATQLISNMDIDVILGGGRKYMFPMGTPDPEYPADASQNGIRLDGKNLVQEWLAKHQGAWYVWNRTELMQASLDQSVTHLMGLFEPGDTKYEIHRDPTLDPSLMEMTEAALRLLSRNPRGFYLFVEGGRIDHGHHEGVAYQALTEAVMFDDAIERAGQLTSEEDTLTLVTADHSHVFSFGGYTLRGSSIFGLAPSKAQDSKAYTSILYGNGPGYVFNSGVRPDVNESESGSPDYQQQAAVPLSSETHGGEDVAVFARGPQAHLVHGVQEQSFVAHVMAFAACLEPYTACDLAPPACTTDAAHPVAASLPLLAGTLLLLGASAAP
# hIAP inh = human IAP inhibitors, primary screen, biochemical, luminescence, uHTS; AID 2544, 2010; 0.12% of 330,000 active; Intestinal-type alkaline phosphatase (Homo sapiens), P09923; purified IAP, CDP-Star luminescence, 30 min; inhibition, % at 10 µM;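 active = inhibition reaching a set limit with compound at 10 µM in the primary screen, cut at about 35% in these data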
# mIAP block = inhibitors of mouse IAP, primary screen, biochemical, luminescence, uHTS. intestinal alkaline phosphatase [Mus musculus]. purified mouse IAP, CDP-Star luminescence, 30 min. inhibition, % at 10 µM. 0.2% of 330,000 active. AID 2806, 2010;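 active = inhibition of at least 40% at 10 µM in the primary screen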
# hIAP act confirm = human IAP activators, confirmation, biochemical, luminescence, single concentration, uHTS hits; AID 434926, 2010; 10% of 880 active; activation (%Activity, negative = activation), % at 8.3 µM; shares compounds with hIAP activ; purified IAP, CDP-Star luminescence, 30 min; hits give low values;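 active = at least twofold enzyme activation in any of six single-dose repeats, which the averaged readout prints as negative percent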
# A number is an active result; n = inactive; x = no result shown. Shown are actives, neighbours in structure and some others; about 0.77% of the full set was active somewhere.
SMILES,bIAP inhibitor,bIAP act,mIAP act,hIAP activ,hIAP inh,mIAP block,hIAP act confirm
C=CCNC(=S)N(CC=C)C1CCS(=O)(=O)C1 (stereo unspecified),n,n,n,n,n,n,x
Cc1ccc2c(c1)C1C=CCC1C(C(=O)O)N2 (stereo unspecified),n,n,x,x,x,x,x
O=c1cc(O)c2sc3nc(-c4cccnc4)cc(C(F)(F)F)c3c2[nH]1,n,n,n,n,n,n,x
CCOC(=O)C1CCN(S(=O)(=O)c2c(Cl)ccc3nonc23)CC1,x,x,n,n,n,n,x
Cc1c(C(=O)N2CCC3(CC2)CC(=O)c2ccccc2O3)cccc1[N+](=O)[O-],x,x,n,n,n,n,x
CCOC(=O)c1ccc(NC(=O)c2nc[nH]c2C(=O)NCCCCNC(=O)c2[nH]cnc2C(=O)Nc2ccc(C(=O)OCC)cc2)cc1,x,x,n,n,n,n,x
CC1=NN2C(=N)/C(=C\c3ccc(SCc4ccccc4)o3)C(=O)N=C2S1,n,n,n,n,n,n,x
CS(=O)(=O)c1ccc(C(=O)NNC(=O)c2cc(-c3ccccc3)n[nH]2)cc1,x,x,n,n,51,n,n
O=c1c2cc(O)c(O)cc2oc2cc(O)c(C3OC(CO)C(O)C(O)C3O)c(O)c12 (stereo unspecified),x,x,n,n,82.3,n,-148.3
O=C(CSc1nnc(COc2ccccc2Cl)o1)Nc1ccccc1,x,x,n,n,n,n,x
Cn1nnnc1SCC(=O)Nc1ccccc1-c1ccccc1,n,n,n,n,38,n,n
Cc1cc(OCC(=O)Nc2ncn[nH]2)ccc1Cl,x,x,n,2.01,n,n,-87.0
COC(=O)c1ccc(CO/N=C/c2ccc(OC)cc2OC)cc1,x,x,n,n,n,n,x
CC(C)(C)c1ccc(C(=O)Nc2ccc(CN3CCS(=O)(=O)CC3)cc2)cc1,x,x,n,n,38.6,n,n
Cc1cccc(NC(=O)C2CCN(S(=O)(=O)c3c(C)c(C)cc(C)c3C)CC2)n1,x,x,n,n,n,n,x
Cc1ccc(NC(=O)CCNS(=O)(=O)c2ccc3[nH]c(=O)oc3c2)c(C)c1,x,x,n,n,n,n,x
COc1cc(NC(=S)N2CCC(C(N)=O)CC2)c(OC)cc1Cl,n,n,n,n,n,n,x
O=C(/C=C/c1cc(Br)ccc1O)c1ccco1,x,x,n,n,n,n,x
CCOc1ccc(/C=N/NC(=O)c2[nH]ncc2Br)c(O)c1,n,n,n,2.08,n,n,-294.4
Cc1ccc(NCc2ccc([N+](=O)[O-])s2)cc1,x,x,n,n,37,n,n
Cc1ccc(C)c(NCC(=O)NNC(=S)Nc2ccccc2)c1,n,n,n,2,n,n,n
Cc1ccc(/C=N/NC(=O)c2cc(-c3ccc(C)o3)[nH]n2)cc1,x,x,n,2.07,n,n,n
COc1ccc(N=Cc2sc3ccccc3c2Cl)cc1,n,n,n,n,37.8,n,n
O=C(CCCSc1nc(-c2ccco2)cc(C(F)(F)F)n1)NCc1cccs1,n,n,n,n,37.2,n,n
O=C(Nc1cccc2cccnc12)c1ccc2c(c1)OCCO2,n,n,n,n,n,n,x
SMILES,bIAP inhibitor,bIAP act,mIAP act,hIAP activ,hIAP inh,mIAP block,hIAP act confirm
O=C(O)CCC(=O)Nc1ccccc1C(=O)NC1CCCCC1,n,n,n,2.1,n,n,n
CN1CCN(c2cc(N3CCN(C(=O)c4ccco4)CC3)c3c4c(onc24)-c2ccccc2C3=O)CC1,x,x,n,n,42,n,n
O=C(NNC(=S)NCc1ccco1)c1ccccc1Br,x,x,n,2.26,n,n,n
Cc1cc(C)c2nc(SCC(=O)NNC(=O)c3ccco3)c(C)cc2c1,n,n,n,2,n,n,-59
Cc1ccc(C)c(NC(=O)CC2Oc3ccccc3NC2=O)c1 (stereo unspecified),x,x,n,n,n,n,x
O=C(NNC(=S)NC(=O)c1ccccc1)c1cccnc1,x,x,n,2.5,n,n,-320
CCCCCCCCn1ccc(=N)cc1,x,x,n,n,n,n,x
